# Assay results from ChEMBL document CHEMBL1123180, “Improved glucose tolerance in rats treated with oxazolidinediones” (1986).
# Calls of active or inactive are those of the source. No cut-off for these calls is given here.
# System: Rattus norvegicus
# Test: Compound was tested for the ability to lower blood sugar level at the dose of 0.63 mg/kg in fasted rats, by using glucose tolerance test(GTT)
# Type: functional
# Settings: not given
# Outline: (§1)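 Male albino rats, groups of five or six, fasted 18–24 h. Glucose 1 g/kg given ip; test drug (0.1 to 100 mg/kg) or water (controls) given orally. Tail-vein blood sampled over 0–3 h; glucose (mg/100 mL) measured by Autoanalyser ferricyanide method. Value is percent lowering of blood glucose vs controls at 0.5 h; a lowering of ≥9% is needed for P = 0.05.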
row,Structure (SMILES),Blood sugar lowering [%]
1,COc1cccc(Cl)c1C1OC(=O)NC1=O (configuration not stated),11

# System: Rattus norvegicus
# Test: Ability to lower blood sugar level at the dose of 100 mg/kg in fasted rats, by using glucose tolerance test(GTT)
# Type: functional
# Settings: not given
# Outline: as §1
row,Structure (SMILES),Blood sugar lowering [%]
1,O=C1NC(=O)C(c2ccc3c(c2)OCO3)O1 (configuration not stated),18
2,O=C1NC(=O)C(c2cccc(Cl)c2)O1 (configuration not stated),26
3,CCOc1ccc(C2OC(=O)NC2=O)cc1 (configuration not stated),18
4,O=C1NC(=O)C(c2ccc(F)cc2)O1 (configuration not stated),21
5,Cc1ccc(C2OC(=O)NC2=O)cc1 (configuration not stated),10
6,O=C1NC(=O)C(c2ccc(OCc3ccccc3)cc2)O1 (configuration not stated),20
7,O=C1NC(=O)C(c2ccccc2OCc2ccccc2)O1 (configuration not stated),11
8,COc1ncccc1C(=O)NCCc1ccc(C2OC(=O)NC2=O)cc1 (configuration not stated),26
9,O=C1NC(=O)C(c2cccc(Oc3ccccc3)c2)O1 (configuration not stated),12
10,COc1ccc(C2OC(=O)NC2=O)cc1 (configuration not stated),19

# System: Rattus norvegicus
# Test: Ability to lower blood sugar level at the dose of 100 mg/kg in fasted rats, by using glucose tolerance test(GTT); NA=Inactive
# Type: functional, organism-based
# Parameters: dose 100 mg/kg
# Settings: not given
# Outline: as §1
row,Structure (SMILES),Blood sugar lowering
1,CCC1(c2ccccc2)OC(=O)NC1=O (configuration not stated),inactive
2,CNC(=O)Nc1ccccc1C1OC(=O)NC1=O (configuration not stated),inactive
3,O=C1NC(=O)C(c2ccccc2)N1 (configuration not stated),inactive
4,Nc1ccc(C2OC(=O)NC2=O)cc1 (configuration not stated),inactive
5,CN1C(=O)OC(c2ccccc2)C1=O (configuration not stated),inactive

# System: Rattus norvegicus
# Test: Ability to lower blood sugar level at the dose of 10 mg/kg in fasted rats, by using glucose tolerance test(GTT)
# Type: functional
# Settings: not given
# Outline: as §1
row,Structure (SMILES),Blood sugar lowering [%]
1,O=C1NC(=O)C(c2cccc(F)c2)O1 (configuration not stated),10
2,COc1cccc(C)c1C1OC(=O)NC1=O (configuration not stated),10
3,COc1cccc(OC)c1C1OC(=O)NC1=O (configuration not stated),12
4,O=C1NC(=O)C(c2ccccc2Cl)O1 (configuration not stated),11
5,O=C1NC(=O)C(c2cccc(C(F)(F)F)c2)O1 (configuration not stated),17
6,O=C1NC(=O)C(c2c(F)cccc2Cl)O1 (configuration not stated),12
7,COc1c(C)cc(Cl)cc1C1OC(=O)NC1=O (configuration not stated),17
8,COc1c(F)cc(C)cc1C1OC(=O)NC1=O (configuration not stated),17
9,COc1ccc(C)cc1C1OC(=O)NC1=O (configuration not stated),21
10,COc1c(Cl)cc(F)cc1C1OC(=O)NC1=O (configuration not stated),15
11,Cc1cccc(C)c1C1OC(=O)NC1=O (configuration not stated),13
12,Cc1ccccc1C1OC(=O)NC1=O (configuration not stated),14
13,O=C1NC(=O)C(c2ccccc2C(F)(F)F)O1 (configuration not stated),11
14,COc1ccc(Cl)c(C)c1C1OC(=O)NC1=O (configuration not stated),12

# System: Rattus norvegicus
# Test: Compound was tested for the ability to lower blood sugar level at the dose of 1 mg/kg in fasted rats, by using glucose tolerance test(GTT)
# Type: functional
# Settings: not given
# Outline: as §1
row,Structure (SMILES),Blood sugar lowering [%]
1,COc1cccc(F)c1C1OC(=O)NC1=O (configuration not stated),11
2,COc1ccc(Cl)cc1C1OC(=O)NC1=O (configuration not stated),12

# System: Rattus norvegicus
# Test: Ability to lower blood sugar level at the dose of 2.5 mg/kg in fasted rats, by using glucose tolerance test(GTT)
# Type: functional
# Settings: not given
# Outline: as §1
row,Structure (SMILES),Blood sugar lowering [%]
1,COc1ccc(C)cc1C1OC(=O)NC1=O (configuration not stated),10
2,COc1ccc(F)cc1C1OC(=O)NC1=O (configuration not stated),15
3,C=CCOc1cccc(Cl)c1C1OC(=O)NC1=O (configuration not stated),17

# Same assay, conditions: 2.5 mg/kg
row,Structure (SMILES),Blood sugar lowering [%]
1,"COc1ccc(Cl)cc1C1OC(=O)NC1=O (single isomer, unassigned; (+))",12
2,"COc1ccc(Cl)cc1C1OC(=O)NC1=O (single isomer, unassigned; (-))",26

# System: Rattus norvegicus
# Test: Ability to lower blood sugar level at the dose of 25 mg/kg in fasted rats, by using glucose tolerance test(GTT)
# Type: functional
# Settings: not given
# Outline: as §1
row,Structure (SMILES),Blood sugar lowering [%]
1,CSc1cccc(F)c1C1OC(=O)NC1=O (configuration not stated),18
2,O=C1NC(=O)C(c2c(Cl)cccc2Cl)O1 (configuration not stated),21
3,CSc1cccc(Cl)c1C1OC(=O)NC1=O (configuration not stated),21
4,COc1ccc(C2OC(=O)NC2=O)c(OC)c1 (configuration not stated),10
5,O=C1NC(=O)C(Cc2ccccc2)O1 (configuration not stated),9
6,CCc1ccc(OC)c(C2OC(=O)NC2=O)c1 (configuration not stated),10
7,O=C1NC(=O)C(c2ccccc2[N+](=O)[O-])O1 (configuration not stated),11
8,Cc1ccc(F)cc1C1OC(=O)NC1=O (configuration not stated),19
9,CCSc1cccc(F)c1C1OC(=O)NC1=O (configuration not stated),17
10,CC(C)Oc1cccc(F)c1C1OC(=O)NC1=O (configuration not stated),15
11,COc1ccc(C#N)cc1C1OC(=O)NC1=O (configuration not stated),19
12,Cl.Nc1ccccc1C1OC(=O)NC1=O (configuration not stated),15
13,O=C1NC(=O)C(c2c(F)cccc2F)O1 (configuration not stated),25

# System: Rattus norvegicus
# Test: Ability to lower blood sugar level at the dose of 25 mg/kg in fasted rats, by using glucose tolerance test(GTT); NA=Inactive
# Type: functional, organism-based
# Parameters: dose 25 mg/kg
# Settings: not given
# Outline: as §1
row,Structure (SMILES),Blood sugar lowering
1,COc1cccc(N)c1C1OC(=O)NC1=O (configuration not stated),inactive
2,COc1ccc(CCn2ccnc2)cc1C1OC(=O)NC1=O (configuration not stated),inactive
3,COc1cccc(C(F)(F)F)c1C1OC(=O)NC1=O (configuration not stated),inactive
4,O=C1NC(=O)C(c2ccccc2OCCn2ccnc2)O1 (configuration not stated),inactive
5,COc1ccc(N)cc1C1OC(=O)NC1=O (configuration not stated),inactive
6,CS(=O)(=O)Nc1ccccc1C1OC(=O)NC1=O (configuration not stated),inactive
7,COc1ccc(C(N)=O)cc1C1OC(=O)NC1=O (configuration not stated),inactive
8,COc1cccc(NC(C)=O)c1C1OC(=O)NC1=O (configuration not stated),inactive
9,COc1ccc(-c2ccccc2)cc1C1OC(=O)NC1=O (configuration not stated),inactive
10,O=C1NC(=O)C(c2c(Cl)cccc2[N+](=O)[O-])O1 (configuration not stated),inactive
11,COc1ccc(C(=O)O)cc1C1OC(=O)NC1=O (configuration not stated),inactive
12,O=C1NC(=O)C(c2c(Cl)cccc2OCc2ccccc2)O1 (configuration not stated),inactive
13,O=C(Nc1ccccc1C1OC(=O)NC1=O)NC1CCCCC1 (configuration not stated),inactive
14,O=C1NC(=O)C(c2ccccc2NS(=O)(=O)c2ccccc2)O1 (configuration not stated),inactive
15,COc1ccc(S(=O)(=O)NC(=O)NC2CCCCC2)cc1C1OC(=O)NC1=O (configuration not stated),inactive
16,O=C1NC(=O)C(c2c(F)cccc2C(F)(F)F)O1 (configuration not stated),inactive

# System: Rattus norvegicus
# Test: Compound was tested for the ability to lower blood sugar level at the dose of 50 mg/kg in fasted rats, by using glucose tolerance test(GTT)
# Type: functional
# Settings: not given
# Outline: as §1
row,Structure (SMILES),Blood sugar lowering [%]
1,COc1cccc(C2OC(=O)NC2=O)c1OC (configuration not stated),12
2,O=C1NC(=O)C(c2ccc(Cl)cc2)O1 (configuration not stated),12

# System: Rattus norvegicus
# Test: Ability to lower blood sugar level at the dose of 5 mg/kg in fasted rats, by using glucose tolerance test(GTT)
# Type: functional
# Settings: not given
# Outline: as §1
row,Structure (SMILES),Blood sugar lowering [%]
1,O=C1NC(=O)C(c2ccccc2F)O1 (configuration not stated),10
2,COc1ccccc1C1OC(=O)NC1=O (configuration not stated),14
3,CCOc1ccc(F)cc1C1OC(=O)NC1=O (configuration not stated),9
4,COc1ccc(Br)cc1C1OC(=O)NC1=O (configuration not stated),22
5,CCOc1cccc(F)c1C1OC(=O)NC1=O (configuration not stated),9
6,CCOc1ccccc1C1OC(=O)NC1=O (configuration not stated),15
7,CCOc1ccc(Cl)cc1C1OC(=O)NC1=O (configuration not stated),11
8,CC(=O)Nc1ccccc1C1OC(=O)NC1=O (configuration not stated),14

# System: Rattus norvegicus
# Test: Compound was tested for the ability to lower blood sugar level at the dose of 100 mg/kg in fasted rats, by using glucose tolerance test(GTT)
# Type: functional
# Settings: not given
# Outline: as §1
row,Structure (SMILES),Blood sugar lowering [%]
1,O=C1NC(=O)C(c2ccccc2)S1 (configuration not stated),34
2,O=C1NC(=S)OC1c1ccccc1 (configuration not stated),17

# System: Rattus norvegicus
# Test: Compound was tested for the ability to lower blood sugar level at the dose of 100 mg/kg in fasted rats, by using glucose tolerance test(GTT); NA=Inactive
# Type: functional, organism-based
# Parameters: dose 100 mg/kg
# Settings: not given
# Outline: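 Male albino rats (groups of five or six) fasted 18–24 h, given glucose 1 g/kg ip plus oral drug (range 0.1–100 mg/kg) or water for controls. Tail-vein blood glucose sampled over 0–3 h, read by ferricyanide autoanalyser method. Value is percent blood glucose lowering vs controls at 0.5 h; ≥9% lowering needed for significance at P = 0.05.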
row,Structure (SMILES),Blood sugar lowering
1,NC1=NC(=O)C(c2ccccc2)O1 (configuration not stated),inactive

# System: Rattus norvegicus
# Test: Compound was tested for the ability to lower blood sugar level at the dose of 10 mg/kg in fasted rats, by using glucose tolerance test(GTT); NA=Inactive
# Type: functional, organism-based
# Parameters: dose 10 mg/kg
# Settings: not given
# Outline: as §1
row,Structure (SMILES),Blood sugar lowering
1,C/C=C/Oc1cccc(Cl)c1C1OC(=O)NC1=O (configuration not stated),inactive
2,COc1ccc(S(N)(=O)=O)cc1C1OC(=O)NC1=O (configuration not stated),inactive

# System: Rattus norvegicus
# Test: Compound was tested for the ability to lower blood sugar level at the dose of 25 mg/kg in fasted rats, by using glucose tolerance test(GTT); NA=Inactive
# Type: functional, organism-based
# Parameters: dose 25 mg/kg
# Settings: not given
# Outline: as §1
row,Structure (SMILES),Blood sugar lowering
1,O=C1NC(=O)C(c2ccccc2)S1 (configuration not stated),inactive

# System: Rattus norvegicus
# Test: Ability to lower blood sugar level at the dose of 10 mg/kg in fasted rats, by using glucose tolerance test(GTT); NA=Inactive
# Type: functional, organism-based
# Parameters: dose 10 mg/kg
# Settings: not given
# Outline: as §1
row,Structure (SMILES),Blood sugar lowering
1,COc1cccc(C2OC(=O)NC2=O)c1 (configuration not stated),inactive
2,COc1cc(C2OC(=O)NC2=O)c(C)cc1F (configuration not stated),inactive
3,COc1cc(C2OC(=O)NC2=O)c(Cl)cc1C (configuration not stated),inactive
4,COc1ccc(OC)c(C2OC(=O)NC2=O)c1 (configuration not stated),inactive
5,COc1ccc(S(=O)(=O)N(C)C)cc1C1OC(=O)NC1=O (configuration not stated),inactive
6,COc1ccc(C(C)C)cc1C1OC(=O)NC1=O (configuration not stated),inactive
7,O=C1NC(=O)C(c2ccc(F)cc2C(F)(F)F)O1 (configuration not stated),inactive
8,COc1cc(C)c(Cl)cc1C1OC(=O)NC1=O (configuration not stated),inactive
9,O=C1NC(=O)C(c2c(Cl)cccc2OCC2CC2)O1 (configuration not stated),inactive
10,O=C1NC(=O)C(c2c(Cl)cccc2-n2cccc2)O1 (configuration not stated),inactive
